# Measurements gathered from unrelated publications.
# Protocols differ between the studies behind these lines.
# Target: Dual specificity mitogen-activated protein kinase kinase 1 (MAP2K1, Homo sapiens, UniProt Q02750)
SMILES,assay,conditions,remaining binding [%]
Cc1cnc(Nc2ccc(C(=O)N3CCC(N4CCCC4)CC3)cc2)nc1-c1cc2ccccc2s1,"binding, competition with immobilised ligand",1 µM,25
N#Cc1ccccc1CSc1nnc2c(n1)[nH]c1ccccc12,"binding, competition with immobilised ligand",10 µM,95
Cc1cnn2ncc(-c3ccnc(N(C)C)n3)c2c1,binding,1 µM,82
O=C(Nc1c[nH]nc1C(=O)NC1CCNCC1)c1cc(F)cc(F)c1,"binding, competition with immobilised ligand",1 µM,80
C[C@@H](c1cccc(C#N)c1)n1cc(Cl)cc(C(N)=O)c1=N,"cell-free assay, competition with immobilised ligand",1 µM,80
C[C@@H](c1ccc(-n2cnc3c(N)ncnc32)cc1)N1CCc2nn(C)c(Cc3ccccc3)c2C1=O,"binding, competition with immobilised ligand",0.1 µM,89
COc1ccc2cc(OCC3(C(=O)O)CN(C(=O)c4ccc(F)cc4)C3)ccc2c1,"cell-free assay, competition with immobilised ligand",1 µM,100
CN(c1nccc(-c2cnn3ncccc23)n1)C1CC1,binding,1 µM,100
CCN(CC)Cc1cc(Nc2ccnc3cc(Cl)ccc23)ccc1O,"cell-free assay, competition with immobilised ligand",0.1 µM,95
COc1ccc2c(c1)O[C@@H](c1ccc(OC)c(OC)c1)C[C@H]2NC(=O)C1(c2ccc3c(c2)OC(F)(F)O3)CC1,"cell-free assay, competition with immobilised ligand",1 µM,86
C[C@H]1CCN(c2nccc(-c3cnn4ncccc34)n2)C1,"binding, competition with immobilised ligand",1 µM,66
CS(=O)(=O)CCNCc1ccc(-c2ccc3ncnc(Nc4ccc(OCc5cccc(F)c5)c(Cl)c4)c3c2)o1,"cell-free assay, competition with immobilised ligand",10 µM,87
CCCOc1ccc([C@@H]2[C@@H](C(=O)O)[C@H](c3ccc4c(c3)OCO4)CN2CC(=O)Nc2c(CC)cccc2CC)cc1,"cell-free assay, competition with immobilised ligand",1 µM,93
Cc1c(-c2ccccc2)oc2c(C(=O)OCCN3CCCCC3)cccc2c1=O,"cell-free assay, competition with immobilised ligand",0.1 µM,94
O=C(N1CCS(=O)(=O)CC1)N1C[C@H](c2ccc(OC(F)(F)F)cc2)C[C@H](c2nc(C3CC3)no2)C1,"cell-free assay, competition with immobilised ligand",1 µM,91
c1cnn2ncc(-c3ccnc(N4CCC45COC5)n3)c2c1,"binding, competition with immobilised ligand",1 µM,69
COc1cnc(Nc2cccc(S(N)(=O)=O)c2)nc1N1CCN(c2ccccc2)CC1,"binding, competition with immobilised ligand",1 µM,90
N[C@@H]1CCN(c2nccc(-c3cnn4ncccc34)n2)C1,binding,1 µM,100
O=C1CCc2cc(Nc3cc(OC4CCOCC4)c([N+](=O)[O-])cc3Cl)ccc2N1,"cell-free assay, competition with immobilised ligand",1 µM,72
Cc1ccc(NC(=O)c2ccc(CN3CCN(C)CC3)cc2)cc1Nc1nccc(-c2cccnc2)n1,"cell-free assay, competition with immobilised ligand",10 µM,94
Cc1noc([C@H]2C[C@@H](c3ccc(C(F)(F)F)cc3)CN(C(=O)N3CCS(=O)(=O)C3)C2)n1,"cell-free assay, competition with immobilised ligand",1 µM,100
O=C(c1ccc(Nc2ncc(Cl)c(-c3cc4ccccc4s3)n2)cc1)N1CCC(N2CCCC2)CC1,"binding, competition with immobilised ligand",1 µM,21
COc1cc2ncnc(Nc3ccc(F)c(Cl)c3)c2cc1OCCCN1CCOCC1,"cell-free assay, competition with immobilised ligand",10 µM,83
CNC(=O)[C@@H]1CC[C@@H](n2c(-c3ccc4cnccc4c3)nc3ccc(C(=O)NCc4cccc(C(N)=O)c4)cc32)C1,"binding, competition with immobilised ligand",1 µM,100
CC(=O)N1CCC(c2ccc(C(=O)NC(=N)N)cc2C(F)(F)F)CC1,"cell-free assay, competition with immobilised ligand",1 µM,97
O=C(NCCCN1CCOCC1)c1ccc(Nc2nccc(-c3cc4ccccc4s3)n2)cc1,"binding, competition with immobilised ligand",1 µM,75
CN1CC[C@H](c2c(O)cc(O)c3c(=O)cc(-c4ccccc4Cl)oc23)[C@H](O)C1,"cell-free assay, competition with immobilised ligand",0.1 µM,92
C[C@@H]1CN(c2ccc3ncc(-c4ccc5[nH]nc(C6CC6)c5c4)n3n2)C[C@H](C)O1,"binding, competition with immobilised ligand",50 nM,80
CNC(=O)c1cc(Oc2ccc(NC(=O)Nc3ccc(Cl)c(C(F)(F)F)c3)cc2)ccn1,"cell-free assay, competition with immobilised ligand",0.1 µM,100
CC(C)(C)c1ccc(-c2nc(CBr)nn2-c2cccc(O)c2)cc1,"cell-free assay, competition with immobilised ligand",10 µM,83
Cc1nc(Nc2ncc(C(=O)Nc3c(C)cccc3Cl)s2)cc(N2CCN(CCO)CC2)n1,"cell-free assay, competition with immobilised ligand",0.1 µM,89
COc1ncc2cc3ccccc3nc2c1C#N,"cell-free assay, competition with immobilised ligand",5 µM,90
